In the library only some 2% were active in any assay of this set; here they are far more common.
core dimer inh – blocks dimerization of HCV core protein | TR-FRET GST/Flag-core106 dimerization, 1536-well | inhibition, % at 5 µM | 0.33% of 300,000 active | AID 1899;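 active = inhibition above the mean of all tested compounds plus 3 SD, set per screening campaign, cut at about 45% in these data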
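Assay system: GST-tagged and Flag-tagged HCV core protein residues 1-106 / Times: compound-protein-antibody incubation 4 h at 22.5 °C / Signal: time-resolved FRET, ex 340 nm, em 617 and 671 nm / Evaluation: % inhibition based on acceptor/donor emission ratio / Benchmarks: wells lacking GST-core106 and wells with excess unlabelled core106 / Repeats: singlicate, one well per compound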
PABP1 MLLE inh – blocks PAM2 peptide binding to the PABP1 MLLE domain. GST-MLLE / FITC-PAM2 fluorescence polarization. inhibition, % at 20 µM. 0.36% of 360,000 active. AID 588489; in the data active = inhibition above about 35%, passing the limit was not always enough;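 note: plate controls were DMSO wells with GST-MLLE for no effect and wells lacking GST-MLLE protein for full effect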
Target sequence (P11940 whole entry, looked up, the tested form may be a part): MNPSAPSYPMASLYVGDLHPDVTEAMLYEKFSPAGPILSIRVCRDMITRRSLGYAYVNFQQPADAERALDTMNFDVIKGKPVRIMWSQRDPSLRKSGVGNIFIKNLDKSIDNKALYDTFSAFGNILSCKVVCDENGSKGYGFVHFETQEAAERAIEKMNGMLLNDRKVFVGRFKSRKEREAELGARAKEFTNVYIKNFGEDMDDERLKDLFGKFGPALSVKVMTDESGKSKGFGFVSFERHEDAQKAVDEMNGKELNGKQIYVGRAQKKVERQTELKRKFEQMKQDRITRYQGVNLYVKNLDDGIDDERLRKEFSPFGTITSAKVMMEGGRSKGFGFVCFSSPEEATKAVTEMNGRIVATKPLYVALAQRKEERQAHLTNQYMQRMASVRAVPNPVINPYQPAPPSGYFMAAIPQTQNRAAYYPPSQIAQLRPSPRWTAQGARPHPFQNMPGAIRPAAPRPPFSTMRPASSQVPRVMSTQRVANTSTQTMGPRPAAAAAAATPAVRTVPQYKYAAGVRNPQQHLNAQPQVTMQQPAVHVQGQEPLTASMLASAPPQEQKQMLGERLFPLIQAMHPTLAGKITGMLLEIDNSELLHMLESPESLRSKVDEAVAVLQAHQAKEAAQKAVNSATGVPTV
eIF4H FP inh – inhibitors of RNA binding by human eIF4H; eIF4H fluorescence polarization binding assay; inhibition, % at 35 µM; 0.94% of 290,000 active; AID 2012;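 note: calls also rest on retests at 20 µM and on dose response follow-up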
NS3 helicase inh – HCV NS3 helicase inhibition. AID 1800. 0.56% of 290,000 active. inhibition, % at 10.9 µM. NS3 helicase DNA unwinding, Cy5 molecular beacon fluorescence;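 active = inhibition above the mean of all tested compounds plus 3 SD, set per campaign, cut at about 35% in these data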;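 note: 0% = DMSO wells and 100% = thioflavine S control wells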
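Material: hepatitis C virus NS3 helicase domain fragment enzyme; measured by: Cy5 fluorescence, 0 and 60 min reads; control set: DMSO and thioflavine S; incubation: 60 min unwinding reaction at 25 °C after ATP addition; read-out basis: % inhibition from 60/0 min fluorescence ratio, DMSO 0%, thioflavine S 100%; repeats: singlicate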
PABP FP inh – blocks human PABP binding to poly(A) RNA | inhibition, % at 35 µM | 1% of 290,000 active | fluorescence polarization;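 note: calls also rest on retests at 20 µM and on dose response follow-up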
FID counter – displaces DNA intercalator in HCV helicase counter-screen; DNA fluorescent intercalator displacement, fluorescence; inhibition, % at 7.9 µM; 0.17% of 290,000 active; AID 1845; in the data active = inhibition above about 37%;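 note: 0% = vehicle and 100% = reference compound; higher means more ethidium bromide displaced from hairpin DNA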
Active calls of the source: *; i = inactive; ? = inconclusive; nt = not tested or not shown; + = active, no number. Unless noted, the rule behind the calls is not given here.

SMILES	core dimer inh	PABP1 MLLE inh	eIF4H FP inh	NS3 helicase inh	PABP FP inh	FID counter
COc1ccc(N2C(=O)/C(=C/c3cc(C)n(-c4ccc(C)cn4)c3C)C(=O)NC2=S)c(OC)c1	23	-5	74	2	+	-8
CN(C)c1ccc(/C=C2\C(=O)NC(=O)N(Cc3ccc(F)cc3)C2=O)cc1	7	-65	?	1	46*	-9
CC(C)(C)n1nnnc1C(c1ccccc1)N1CCC2(CC1)C(=O)NCN2c1ccccc1 (stereo not given)	nt	6	nt	nt	nt	nt
CCOP(=O)(Cc1cc(C(C)=O)c(C)o1)OCC	0	40*	47	4	9	-20
COc1ccc(CC2C(=O)NC(C)C(=O)N(C)C3C(=O)N(C)C(Cc4ccc(O)c(c4)Oc4ccc(cc4)C3O)C(=O)NC(C)C(=O)NC(C)C(=O)N2C)cc1 (stereo not given)	nt	6	nt	nt	nt	nt
Cc1cc(/C=C2\C(=O)NC(=O)N(c3ccc(Cl)cc3)C2=O)c(C)n1-c1sc2c(c1C#N)CCCC2	47*	-56	?	28	-8	-18
Cc1cc(/C=C2\C(=O)NC(=O)N(C)C2=O)c(C)n1-c1ccc2c(c1)OCO2	27	1	73	4	60	-3
Cc1cc(/C=C2\C(=O)NC(=O)N(Cc3ccco3)C2=O)c(C)n1-c1ccc(O)cc1	47*	-17	81	17	31	-25
Cc1cc(/C=C2\C(=O)NC(=O)N(c3ccc(F)cc3)C2=O)c(C)n1-c1cccc(C(=O)O)c1	6	-6	70	21	31*	-31
COc1ccc(N2C(=O)CC(=O)NC2=O)cc1	-10	-5	?	9	48*	-15
CSc1ncc(/C=C2/C(=O)NC(=O)N(c3ccc(C(C)C)cc3)C2=O)cn1	-2	14	3	21	1	-9
Cc1cccc(N2C(=O)NC(=O)/C(=C/c3ccc([N+](=O)[O-])o3)C2=O)c1	1	nt	80*	33	122*	-17
O=C1CC(=O)N(c2ccc(Cl)cc2)C(=O)N1	9	-38	-8	17	1	-10
CCN1C(=O)/C(=C\c2ccc([N+](=O)[O-])s2)C(=O)NC1=S	nt	nt	52*	31	3.4*	-11
Cc1cc(N(CCCl)CCCl)ccc1C=NNC(=O)Cc1cc(=O)oc2cc(O)ccc12	nt	-1	nt	nt	nt	nt
CCCCn1c(O)c(C(CC)=Nc2ccc(C(=O)O)cc2)c(=O)[nH]c1=O	-3	-3	62*	0	-2	-1
OCCNc1c2c(nc3ccccc13)CCCC2	-5	13	-4	3	0	4
COc1ccc(C(=O)C2CCCN(CC3CCCCC3)C2)cc1OC (stereo not given)	nt	-4	nt	nt	nt	nt
O=c1[nH]c(=S)n(C2CC2)c(O)c1C=Nc1ccc2c(c1)OCO2	8	6	68*	7	42	-1
C[C@]12CCC3C(CC[C@H]4C[C@H](OC(=O)c5cccnc5)CC[C@]34C)C1CCC2=O (stereo not given in full)	nt	2	nt	nt	nt	nt
O=C(O)C(Br)CBr (stereo not given)	nt	6	nt	nt	nt	nt
CC(C)(C)n1nnnc1C(CCc1ccccc1)N1CCC2(CC1)C(=O)NCN2c1ccccc1 (stereo not given)	nt	-2	nt	nt	nt	nt
C=CCN1C(=O)/C(=C/c2cc(C)n(-c3ccccn3)c2C)C(=O)NC1=S	2	-14	?	-4	+	-7
CN(C)CCCN=Cc1c(O)n(CCc2ccc(F)cc2)c(=O)[nH]c1=O	4	-2	0	-7	-3	6
Cc1cc(C=C2C(=O)NC(=S)NC2=O)c(C)n1-c1ccc2c(c1)OCO2	21	-57	92	16	8.9*	-5
SMILES	core dimer inh	PABP1 MLLE inh	eIF4H FP inh	NS3 helicase inh	PABP FP inh	FID counter
COC(=O)C1=C(c2ccc(F)cc2OCc2ccccc2)C[C@@H]2CC[C@H]1N2C(=O)NC1Cc2ccccc2C1	nt	10	nt	nt	nt	nt
Cn1c(O)c(C(=O)c2ccccc2)c(=O)n(C)c1=O	-1	7	56*	5	54*	-1
Cc1ccc(/C=C2/C(=O)NC(=O)N(C)C2=O)cc1	5	15	?	-12	+	-2
CCn1nc(-c2ccccc2)nc2c(=O)n(C)c(=O)nc1-2	48*	-1	?	-3	-7	4
O=c1[nH]c(=S)n(Cc2ccco2)c(O)c1C=NCc1cccs1	55*	21	53*	3	34*	-10
CCN(CC)C(=O)c1ccc(NC(=O)c2cccc(S(=O)(=O)N3CCN(Cc4ccccc4)CC3)c2)cc1	7	1	nt	nt	nt	nt
CNc1ccc2nc3ccccc3[n+](C)c2c1	-112	86*	?	18	?	-114
CCC(C)n1c(O)c(C=Nc2cccc(C(F)(F)F)c2)c(=O)[nH]c1=S (stereo not given)	5	5	60*	15	+	-6
COc1cc2c(cc1OC)-c1c(OC)c(OC)cc3c1[C@H](C2)N(C)CC3	-13	13	21	5	-1	9
COCCCNC(=O)c1c(NC(=O)c2ccccc2Cl)n(Cc2ccccc2)c2nc3ccccc3nc12	2	-12	42*	10	59	1
CCCC(=O)c1cc(CP(=O)(OCC)OCC)oc1C	-6	16	13	1	6	-20
CCCCC1C(=O)NC(=S)N(C)C1=O (stereo not given)	nt	-127	nt	nt	nt	nt
O=C1CC(=O)N(c2cccc(Cl)c2)C(=O)N1	0	-26	?	25	?	-14
C[N+](C)(C)CCc1ccc(O)cc1	-1	-121	?	7	55*	2
NC(=O)c1ccc(N=Cc2c(O)n(Cc3ccco3)c(=O)[nH]c2=O)cc1	12	-4	55	10	9.7*	-21
CCOC(=O)c1c(N)n(CCN2CCCCC2)c2nc3ccccc3nc12	8	-12	94*	1	105*	18
c1ccc(CCN2CCCCC2)nc1	nt	-2	nt	nt	nt	nt
CCOC(=O)COc1ccc(/C=C2\C(=O)NC(=S)N(c3ccc(OC)cc3)C2=O)cc1OC	4	39*	-6	0	-10	-29
O=C1NC(=S)N(c2ccc(Cl)cc2)C(=O)/C1=C/N1CCN(C(=O)c2ccco2)CC1	2	-114	79	7	49*	0
CCCCCSc1cc(OC)c(CCN)cc1OC	-13	13	11	-75	-2	39*

Screening data: PubChem BioAssay, several laboratories
